Assay results taken from ChEMBL document CHEMBL4477223, “Design, synthesis and biological evaluation of N-methyl-N-[(1,2,3-triazol-4-yl)alkyl]propargylamines as novel monoamine oxidase B inhibitors” (Bioorg Med Chem, 2016).

Target: T1, Amine oxidase [flavin-containing] B (Homo sapiens, UniProt P27338)
T1 sequence (P27338 whole entry): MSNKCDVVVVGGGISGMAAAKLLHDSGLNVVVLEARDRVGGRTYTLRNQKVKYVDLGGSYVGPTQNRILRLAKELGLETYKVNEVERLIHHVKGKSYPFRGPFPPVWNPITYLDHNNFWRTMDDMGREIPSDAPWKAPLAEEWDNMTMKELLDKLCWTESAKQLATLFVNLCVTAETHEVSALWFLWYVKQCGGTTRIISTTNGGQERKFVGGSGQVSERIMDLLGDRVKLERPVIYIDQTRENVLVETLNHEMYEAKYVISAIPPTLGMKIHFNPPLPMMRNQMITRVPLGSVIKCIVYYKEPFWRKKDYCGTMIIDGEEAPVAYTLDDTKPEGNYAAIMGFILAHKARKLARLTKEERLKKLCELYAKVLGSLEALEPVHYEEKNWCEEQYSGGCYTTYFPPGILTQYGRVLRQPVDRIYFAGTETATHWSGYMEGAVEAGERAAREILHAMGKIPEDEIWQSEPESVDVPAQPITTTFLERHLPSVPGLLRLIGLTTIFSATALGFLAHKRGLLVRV
Experiment: Irreversible inhibition of human recombinant MAO-B at 50 uM preincubated for 1 h followed by 100 fold enzyme dilution and p-tyramine hydrochloride substrate addition measured after 40 mins by Amplex red fluorescence based spectrophotometry; call rule not given here

Row | inhibition (INH) | SMILES
1 | Active | C#CCN(C)CCc1cn(Cc2ccccc2)nn1

Target: T2, Amine oxidase [flavin-containing] A (Homo sapiens, UniProt P21397)
T2 sequence (P21397 whole entry): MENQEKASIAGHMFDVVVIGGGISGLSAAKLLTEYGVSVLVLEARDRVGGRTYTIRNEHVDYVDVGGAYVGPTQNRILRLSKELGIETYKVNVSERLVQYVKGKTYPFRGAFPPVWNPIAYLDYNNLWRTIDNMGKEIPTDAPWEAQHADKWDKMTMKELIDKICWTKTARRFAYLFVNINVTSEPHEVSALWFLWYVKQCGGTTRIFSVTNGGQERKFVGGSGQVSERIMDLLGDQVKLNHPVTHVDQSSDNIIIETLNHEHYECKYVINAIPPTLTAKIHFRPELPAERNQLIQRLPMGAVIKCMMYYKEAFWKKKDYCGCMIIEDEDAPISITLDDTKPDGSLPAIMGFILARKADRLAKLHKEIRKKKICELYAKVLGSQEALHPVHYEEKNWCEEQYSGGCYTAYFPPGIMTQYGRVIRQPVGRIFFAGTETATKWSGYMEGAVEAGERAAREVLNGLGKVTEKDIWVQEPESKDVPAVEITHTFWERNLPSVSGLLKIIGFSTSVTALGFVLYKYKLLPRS
Experiment: Inhibition of human recombinant MAO-A preincubated for 30 mins followed by p-tyramine hydrochloride addition measured after 30 mins by Amplex red fluorescence based spectrophotometry
Summary of the method: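 hrMAO-A at 0.36 U/mL preincubated with serial inhibitor dilutions for 30 min at 37 °C. Reaction started by adding 1 mM tyramine, 0.04 U/mL HRP and Amplex UltraRed in 0.25 mM sodium phosphate pH 7.4 (final). Resorufin fluorescence read at 530/590 nm for at least 30 min. No-compound activity set as 100%. Interference checked without enzyme.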

Row | IC50 | SMILES
2 | 97.1 µM | C#CCN(C)CCc1cn(Cc2ccccc2)nn1
3 | > 500 µM | C#CCN(C)Cc1cn(CCc2ccccc2)nn1
4 | 17.3 µM | C#CCN(C)CCc1nnn(-c2ccccc2)c1CCCC
5 | 27.4 µM | C#CCN(C)CCc1ccc(Cc2cn(C)nn2)cc1
6 | 26.1 µM | C#CCN(C)CCc1nnn(-c2ccccc2)c1CCC
7 | 0.5 µM | C#CCN(C)Cc1ccc(Cc2cn(C)nn2)cc1
8 | 56.1 µM | C#CCN(C)CCc1cn(CCc2ccccc2)nn1
9 | 135 µM | C#CCN(C)Cc1cn(CC)nn1
10 | 7.5 µM | C#CCN(C)CCc1nnn(-c2ccccc2)c1CC
11 | 2.1 µM | C#CCN(C)Cc1cccc(Cc2cn(C)nn2)c1
12 | 47 µM | C#CCN(C)CCc1nnn(C(C)c2ccccc2)c1C (stereo not given)
13 | > 500 µM | C#CCN(C)Cc1cn(Cc2ccccc2)nn1

Further lines, the compound ahead of its results:

Row | SMILES | IC50
14 | C#CCN(C)CCc1cn(CC)nn1 | 554 µM
15 | C#CCN(C)CCc1nnn(CC)c1C | 91.2 µM
16 | C#CCN(C)Cc1nnn(C)c1CCCC | < 300 µM
17 | C#CCN(C)Cc1nnn(CC)c1C | 267 µM

Organism: Homo sapiens
Experiment: Selectivity index, ratio of IC50 for human recombinant MAO-A to IC50 for human recombinant MAO-B

Row | Ratio IC50 | SMILES
18 | 27.7 | C#CCN(C)CCc1cn(Cc2ccccc2)nn1
19 | > 44.6 | C#CCN(C)Cc1cn(CCc2ccccc2)nn1
20 | 0.1 | C#CCN(C)CCc1nnn(-c2ccccc2)c1CCCC
21 | 5.3 | C#CCN(C)CCc1ccc(Cc2cn(C)nn2)cc1
22 | 0.2 | C#CCN(C)CCc1nnn(-c2ccccc2)c1CCC
23 | 0.9 | C#CCN(C)Cc1ccc(Cc2cn(C)nn2)cc1
24 | 0.3 | C#CCN(C)CCc1cn(CCc2ccccc2)nn1
25 | 0.5 | C#CCN(C)Cc1cn(CC)nn1
26 | 0.04 | C#CCN(C)CCc1nnn(-c2ccccc2)c1CC
27 | 0.03 | C#CCN(C)Cc1cccc(Cc2cn(C)nn2)c1
28 | 0.4 | C#CCN(C)CCc1nnn(C(C)c2ccccc2)c1C (stereo not given)
29 | > 3.9 | C#CCN(C)Cc1cn(Cc2ccccc2)nn1

Further lines, the compound ahead of its results:

Row | SMILES | Ratio IC50
30 | C#CCN(C)CCc1cn(CC)nn1 | 1.5
31 | C#CCN(C)CCc1nnn(CC)c1C | 0.4
32 | C#CCN(C)Cc1nnn(C)c1CCCC | < 3.2
33 | C#CCN(C)Cc1nnn(CC)c1C | 2.6

Test system: not listed separately
Experiment: Permeability of the compound at pH 7.4 after 18 hrs by PAMPA-BBB assay

Row | Papp at 18 h | SMILES
34 | 15.6 ×10⁻⁶ cm/s | C#CCN(C)CCc1cn(Cc2ccccc2)nn1
35 | 0.6 ×10⁻⁶ cm/s | C#CCN(C)Cc1cn(CCc2ccccc2)nn1
36 | 21.4 ×10⁻⁶ cm/s | C#CCN(C)CCc1nnn(-c2ccccc2)c1CCCC
37 | 4.5 ×10⁻⁶ cm/s | C#CCN(C)CCc1ccc(Cc2cn(C)nn2)cc1
38 | 17.2 ×10⁻⁶ cm/s | C#CCN(C)CCc1nnn(-c2ccccc2)c1CCC
39 | 14.8 ×10⁻⁶ cm/s | C#CCN(C)Cc1ccc(Cc2cn(C)nn2)cc1
40 | 14.8 ×10⁻⁶ cm/s | C#CCN(C)CCc1cn(CCc2ccccc2)nn1
41 | 17 ×10⁻⁶ cm/s | C#CCN(C)CCc1nnn(-c2ccccc2)c1CC
42 | 15.6 ×10⁻⁶ cm/s | C#CCN(C)Cc1cccc(Cc2cn(C)nn2)c1
43 | 20 ×10⁻⁶ cm/s | C#CCN(C)CCc1nnn(C(C)c2ccccc2)c1C (stereo not given)
44 | 2.3 ×10⁻⁶ cm/s | C#CCN(C)Cc1cn(Cc2ccccc2)nn1

Continued, compound first:

Row | SMILES | Papp at 18 h
45 | CCn1cc(C(=O)O)c(=O)c2cc(F)c(N3CCNCC3)cc21 [NORFLOXACIN] | 0.1 to 0.9 ×10⁻⁶ cm/s
46 | CN1C(C(=O)Nc2ccccn2)=C(O)c2ccccc2S1(=O)=O [PIROXICAM] | 1.93 to 2.5 ×10⁻⁶ cm/s
47 | CNCCCN1c2ccccc2CCc2ccccc21 [DESIPRAMINE] | 12 to 17.8 ×10⁻⁶ cm/s
48 | CCn1cc(C(=O)O)c(=O)c2cc(F)c(N3CCNC(C)C3)c(F)c21 (stereo not given) [LOMEFLOXACIN] | < 0.78 ×10⁻⁶ cm/s
49 | CN/C(=N/CCSCc1nc[nH]c1C)NC#N [CIMETIDINE] | < 0.7 ×10⁻⁶ cm/s
50 | C#CCN(C)Cc1nnn(C)c1CCCC | 29.9 ×10⁻⁶ cm/s
51 | Clc1cccc(Cl)c1N=C1NCCN1 [CLONIDINE] | 5.3 to 6.5 ×10⁻⁶ cm/s
52 | CC(=O)[C@H]1CC[C@H]2[C@@H]3CCC4=CC(=O)CC[C@]4(C)[C@H]3CC[C@]12C [PROGESTERONE] | 9.3 to 16.8 ×10⁻⁶ cm/s
53 | CN(C)CCCN1c2ccccc2Sc2ccccc21 [PROMAZINE] | 8.8 to 13.8 ×10⁻⁶ cm/s

Target: T1, Amine oxidase [flavin-containing] B
Experiment: Time-dependent inhibition of human recombinant MAO-B at 10 uM preincubated with enzyme followed by p-tyramine hydrochloride substrate addition by Amplex red fluorescence based spectrophotometry
Summary of the method: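 hrMAO-B was preincubated with inhibitor at 10 µM for 0–360 min. After each preincubation, activity was measured in the standard Amplex UltraRed/tyramine/HRP fluorometric assay at 530/590 nm. Results were expressed as % of control samples versus preincubation time.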

Row | TDI | SMILES
54 | Active | C#CCN(C)CCc1cn(Cc2ccccc2)nn1

Target: T1, Amine oxidase [flavin-containing] B
Experiment: Inhibition of human recombinant MAO-B preincubated for 30 mins followed by p-tyramine hydrochloride addition measured after 30 mins by Amplex red fluorescence based spectrophotometry

Row | IC50 | SMILES
55 | 3.5 µM | C#CCN(C)CCc1cn(Cc2ccccc2)nn1
56 | 11.2 µM | C#CCN(C)Cc1cn(CCc2ccccc2)nn1
57 | 156 µM | C#CCN(C)CCc1nnn(-c2ccccc2)c1CCCC
58 | 5.2 µM | C#CCN(C)CCc1ccc(Cc2cn(C)nn2)cc1
59 | 157 µM | C#CCN(C)CCc1nnn(-c2ccccc2)c1CCC
60 | 0.6 µM | C#CCN(C)Cc1ccc(Cc2cn(C)nn2)cc1
61 | 173 µM | C#CCN(C)CCc1cn(CCc2ccccc2)nn1
62 | 249 µM | C#CCN(C)Cc1cn(CC)nn1
63 | 213 µM | C#CCN(C)CCc1nnn(-c2ccccc2)c1CC
64 | 65 µM | C#CCN(C)Cc1cccc(Cc2cn(C)nn2)c1
65 | 134 µM | C#CCN(C)CCc1nnn(C(C)c2ccccc2)c1C (stereo not given)
66 | 129 µM | C#CCN(C)Cc1cn(Cc2ccccc2)nn1

Further lines, the compound ahead of its results:

Row | SMILES | IC50
67 | C#CCN(C)CCc1cn(CC)nn1 | 374 µM
68 | C#CCN(C)CCc1nnn(CC)c1C | 238 µM
69 | C#CCN(C)Cc1nnn(C)c1CCCC | 94.7 µM
70 | C#CCN(C)Cc1nnn(CC)c1C | 105 µM
